Measurements taken from ChEMBL document CHEMBL1828537, “Halogenated 2'-benzoylpyridine thiosemicarbazone (XBpT) chelators with potent and selective anti-neoplastic activity: relationship to intracellular redox activity” (J Med Chem, 2011).

Legend:
MRC5 = experiment: Cytotoxicity against human MRC5 cells after 72 hrs […]; assay type: cell-based; conditions: MRC5, 72 h
[1] = Therapeutic index, ratio of IC50 for human MRC5 cells to IC50 for human SK-N-MC cells; assay type: cell-based; conditions: MRC5 cells and SK-N-MC cells, read-out: Ratio IC50
[2] = Toxicity in human SK-N-MC cells assessed as cell viability after 3 hrs by trypan blue staining; assay type: cell-based; set-up: concentration or dose not given beside the values; conditions: read-out: Activity
Method in brief: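 Viability of SK-N-MC cells judged by Trypan blue staining after the 3 h chelator incubation used in the 59Fe mobilization assays.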

SK-N-MC [3] = experiment: Antiproliferative activity against human SK-N-MC cells after 72 hrs by MTS assay; assay type: functional, cell-based
SK-N-MC [4] = experiment: Induction of intracellular reactive oxygen species production in human SK-N-MC cells assessed as oxidation of H2DCF into DCF at 25 uM after 3 hrs by FACS analysis relative to control; assay type: functional
M109 = experiment: Anticancer activity against mouse M109 cells xenografted in iv dosed CD2F1 mouse assessed as reduction in tumor growth after 5 days; assay type: functional
SK-N-MC [5] = experiment: 59Fe uptake from transferrin in human SK-N-MC cells at 25 uM after 3 hrs relative to control
SK-N-MC [6] = experiment: Induction of Fe efflux in human SK-N-MC cells assessed as release of intracellular 59Fe up to 25 uM after 3 hrs by gamma-scintillation counting; assay type: functional

SMILES	IC50 (SK-N-MC [3]) [µM]	IC50 (MRC5) [µM]	selectivity ratio [1]	viability at 3 h [2] [%]	Activity (SK-N-MC [4]) [%]	inhibition (INH) (M109) [%]	level, % of control at 25 µM (SK-N-MC [5]) [%]	Activity (SK-N-MC [6]) [%]
NC(=S)N/N=C(\c1ccccc1)c1ccccn1	5.59	> 25		> 99				
CNC(=S)N/N=C(\c1ccccc1)c1ccccn1	0.024	2.32	96	> 99	114			
O=C(N/N=C/c1c(O)ccc2ccccc12)c1ccncc1	2.53			> 99			6	55
CC(=O)N(O)CCCCCNC(=O)CCC(=O)N(O)CCCCCNC(=O)CCC(=O)N(O)CCCCCN [DEFEROXAMINE]	22.7			> 99			74	23

Stronger by IC50 (SK-N-MC [3]), values ahead:

IC50 (SK-N-MC [3]) [µM]	SMILES	IC50 (MRC5) [µM]	selectivity ratio [1]	viability at 3 h [2] [%]	Activity (SK-N-MC [4]) [%]	inhibition (INH) (M109) [%]	level, % of control at 25 µM (SK-N-MC [5]) [%]	Activity (SK-N-MC [6]) [%]
0.009	CN(C)C(=S)N/N=C(\c1ccccc1)c1ccccn1	1.01	116	> 99	156			
0.004	CN(C)C(=S)NN=C(c1ccccn1)c1ccccn1			> 99		50	4	53
0.012	CCNC(=S)N/N=C(\c1ccccc1)c1ccccn1	0.738	64	> 99	138			
